Measurements taken from ChEMBL document CHEMBL1130854, “Diarylsulfonamides as selective, non-peptidic thrombin inhibitors” (Bioorg Med Chem Lett, 1998).

Columns and labels:
[1] = Compound was tested for the concentration which causes a doubling of the thrombin clotting time of human plasma.; type: functional
Procedure, shortened: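 Human plasma thrombin clotting time measured across inhibitor concentrations (μM). Coagulation time (sec) fitted to y = a + b·x^c, a being the uninhibited clotting time and b, c shape/location parameters. Value taken as the concentration that doubles the clotting time (IC200).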

[2] = Inhibitory activity against trypsin/plasmin/factor Xa
Prothrombin = Prothrombin (Homo sapiens, UniProt P00734); experiment: Inhibitory activity against thrombin

Compound | Ki [2] | Ki (Prothrombin) | IC200 [1]
Cc1cc(NS(=O)(=O)c2ccccc2)cc(OCCCN)c1 | > 500 µM | 170 µM | >250 µM
Cc1cc(NS(=O)(=O)c2ccccc2)cc(OCCCCN)c1 | > 500 µM | 6.5 µM | 179 µM
Cc1cc(NS(=O)(=O)c2ccccc2)cc(OCCN)c1 | > 500 µM | 240 µM | >250 µM
Cc1cc(NS(=O)(=O)c2ccccc2)cc(OCCCCCCN)c1 | > 500 µM | 9 µM | >250 µM
Cc1cc(NS(=O)(=O)c2ccccc2)cc(OCCCCCCN=C(N)N)c1 | > 500 µM | 7 µM | 237 µM

Now from value to molecule, other results behind:

Ki [2] | Ki (Prothrombin) | Compound | IC200 [1]
> 500 µM |  | O=S(=O)(Nc1cccc(OCCNc2ccncc2)c1)c1ccccc1 | 2.3 µM
> 500 µM | 0.023 µM | Cc1cc(NS(=O)(=O)c2ccccc2)cc(OCCNc2ccncc2)c1 | 0.29 µM
> 500 µM | 0.18 µM | Cc1cc(NS(=O)(=O)c2ccccc2)cc(OCCCCN=C(N)N)c1 | 10 µM
> 500 µM | 2 µM | Cc1cc(NS(=O)(=O)c2ccccc2)cc(OCCN=C(N)N)c1 | 38 µM
> 500 µM | 9.9 µM | Cc1cc(NS(=O)(=O)c2ccccc2)cc(OCCCCCN)c1 | >250 µM
> 500 µM | 0.63 µM | Cc1cc(NS(=O)(=O)c2ccccc2)cc(OCCCN=C(N)N)c1 | 10 µM
> 500 µM | 6.4 µM | Cc1cc(NS(=O)(=O)c2ccccc2)cc(OCCCCCN=C(N)N)c1 | 188 µM
